Measured values collected from several papers.
Compare with care: the assays were run in different laboratories.
EGFR: Epidermal growth factor receptor (EGFR, Homo sapiens, UniProt P00533)
EGFR L858R/T790M: Epidermal growth factor receptor (EGFR, Homo sapiens, UniProt P00533, L858R/T790M)

Structure (SMILES) | target | test | setting | measurement | result
COc1ncccc1-c1cnn2ccc(N3CCN(C(=O)OC(C)C)CC3)nc12 | EGFR | binding, competition with immobilised ligand | 1 µM | remaining binding | 89%
Cn1cncc1[C@](O)(COc1ccc(C#N)cc1-c1ccc(OC(F)(F)F)cc1)c1ccc(C#N)cc1 | Epidermal growth factor receptor (EGFR, Homo sapiens, UniProt P00533, del747-752/P753S) | cell-free assay, competition with immobilised ligand | 1 µM | remaining binding | 76%
C[C@H](C(=O)N[C@H]1COc2ccccc2[C@@H]1S(C)(=O)=O)c1ccc(F)cc1 | EGFR | enzyme activity, inhibitor | 10 µM | inhibition | 1%
CC(C)[C@@H]1NC(=O)[C@H](C)NC(=O)[C@H](C)NC(=O)[C@H](Cc2ccc(O)cc2)NC(=O)[C@H](Cc2ccc(O)cc2)NC(=O)[C@H](Cc2ccccc2)NC(=O)[C@@H](Cc2ccc(O)cc2)NC(=O)CSC[C@@H](C(=O)NCC(N)=O)NC(=O)[C@H](C)NC(=O)[C@H](CCCNC(=N)N)NC(=O)[C@H](CCCNC(=N)N)NC(=O)[C@H](Cc2ccc(O)cc2)NC(=O)[C@H](C(C)C)NC(=O)[C@H](C(C)C)NC(=O)[C@H](CC(N)=O)NC1=O | EGFR | binding, SPR | – | kon | 38800 M⁻¹ s⁻¹
CC(C)(C)c1cc(C=C(C#N)C#N)cc(Br)c1O | EGFR | enzyme activity, inhibitor | 0.5 µM | remaining activity | 106%
Cn1cc(-c2cc(F)cc(N3CCn4c(cc5c4CCCC5)C3=O)c2CO)cc(Nc2ccc(N3CCN(C4COC4)CC3)cn2)c1=O | EGFR | enzyme activity, inhibitor | 0.1 µM | inhibition | 7%
Nc1ncc(-c2nc(N3CCOCC3)nc(N3CCOCC3)n2)c(C(F)F)n1 | Epidermal growth factor receptor (EGFR, Homo sapiens, UniProt P00533, L861Q) | cell-free assay, competition with immobilised ligand | 10 µM | remaining binding | 77%
COc1ccc2c(c1)/C(=C/c1cnc[nH]1)C(=O)N2 | EGFR | cell-free assay | 0.5 µM | remaining signal | 99.4%
C#Cc1n[nH]c2c(-c3cn([C@@H](C)c4ccccc4)c(=O)[nH]c3=O)cc(F)cc12 | EGFR L858R/T790M | enzyme activity, inhibitor | 0.1 µM | inhibition | -4.9%
Cc1nn(C)cc1-c1nc2c(N3CCN(Cc4ccc(Cl)cc4)CC3)c(Cl)cnc2[nH]1 | Epidermal growth factor receptor (EGFR, Homo sapiens, UniProt P00533, T790M) | binding, competition with immobilised ligand | 1 µM | remaining binding | 82%
N#CC1(c2ccccn2)CCN(Cc2cc(C(=O)O)c(=O)n3ccccc23)CC1 | EGFR | cell-free assay, competition with immobilised ligand | 1 µM | remaining binding | 83%
C#Cc1n[nH]c2c(-c3cn([C@@H](C)c4ccccn4)c(=O)[nH]c3=O)cc(F)cc12 | EGFR L858R/T790M | enzyme activity, inhibitor | 0.1 µM | inhibition | -3.6%
c1ccc(C(NCCNC(c2ccccc2)c2ccccc2)c2ccccc2)cc1 | EGFR | enzyme activity, inhibitor | 10 µM | inhibition | -8%
